# Measured values as given in ChEMBL document CHEMBL1123309, “Esters and lactones of phenolic amino carboxylic acids: prodrugs for iron chelation” (J Med Chem, 1986).
# Where “and” joins values, the source holds several entries; their conditions need not be identical. Equal values may be shown once.
# Legend:
# [1] = system: Mus musculus; experiment: BDF1 male mice were administered with the compound and number of survivors was determined at a dose 100 mg/kg intraperitoneally out of 10 tested; assay type: functional; conditions: route intraperitoneal
# Outline: (§1)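 Male BDF1 mice were iron-loaded by transfusion of canine red cells. The cells were heparinised, washed twice in isotonic saline and heated at 50 °C for 30 min. Dosing started two days after the last transfusion, once daily for 7 consecutive days. Compounds were given in distilled water or as a fine aqueous suspension with Polysorbate 80 (2% final). Toxic signs were recorded daily and survivors counted per group.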
# [2] = system: Mus musculus; experiment: BDF1 male mice were administered with 100 mg/kg orally and percent change in iron levels was determined in spleen; assay type: functional; conditions: route intraperitoneal, in the assay text read “intraperitoneally” for “orally”
# Outline: (§2)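 Male BDF1 mice made iron-overloaded by transfusion of washed, heat-treated (50 °C, 30 min) canine red cells. Dosing began 2 days after the last transfusion, once daily for 7 days, in distilled water or 2% Polysorbate 80 suspension. Daily group urine was collected. Pooled feces were digested in 1 N HCl (90 °C, 30 min). Liver and spleen were homogenized in saline. Iron was measured by atomic absorption and expressed as % change vs transfused controls.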
# [3] = system: Mus musculus; experiment: BDF1 male mice were administered with 200 mg/kg orally and percent change in iron levels was determined in faeces; assay type: functional, Feces; conditions: route oral; outline: as §2
# [4] = system: Mus musculus; experiment: BDF1 male mice were administered with 200 mg/kg orally and percent change in iron levels was determined in liver; assay type: functional; conditions: route oral; outline: as §2
# [5] = system: Mus musculus; experiment: BDF1 male mice were administered with the compound and number of survivors was determined at a dose 200 mg/kg peroral out of 10 tested; assay type: functional; conditions: route oral; outline: as §1
# [6] = Half life was determined at pH 7.5 in the presence of Fe(III) Half life was determined Spectrophotometrically
# [7] = system: Mus musculus; experiment: BDF1 male mice were administered with 25 mg/kg orally and percent change in iron levels was determined in faeces; assay type: functional, Feces; conditions: dose 100 mg/kg; route intraperitoneal; in the assay text read “100 mg/kg intraperitoneally” for “25 mg/kg orally”
# [8] = system: Mus musculus; experiment: BDF1 male mice were administered with 25 mg/kg orally and percent change in iron levels was determined in urine; assay type: functional; conditions: dose 100 mg/kg; route intraperitoneal; in the assay text read “100 mg/kg intraperitoneally” for “25 mg/kg orally”
# [9] = First order rate constant was determined Titrimetrically) at pH 7.5 in the presence of Fe(III)
# [10] = system: Mus musculus; experiment: BDF1 male mice were administered with 200 mg/kg orally and percent change in iron levels was determined in spleen; assay type: functional; conditions: route oral; outline: as §2
# [11] = First order rate constant was determined Spectrophotometrically at pH 7.5 in the presence of Fe(III)
# [12] = Half life was determined at pH 10.5 in the presence of Fe(III) Half life was determined Titrimetrically; assay type: ADME; conditions: pH 7.5; in the assay text read “pH 7.5” for “pH 10.5”
# Outline: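 Metal and chelator were each 5 × 10⁻⁴ M. Constant pH was held with 0.05 M NaOH. Hydrolysis rate came from base consumption, with first-order kinetics.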
# [13] = system: Mus musculus; experiment: BDF1 male mice were administered with 150 mg/kg orally and percent change in iron levels was determined in Feces; assay type: functional; conditions: route oral; outline: as §2
# [14] = system: Mus musculus; experiment: BDF1 male mice were administered with 400 mg/kg orally and percent change in iron levels was determined in Spleen; assay type: functional; conditions: route oral
# Outline: (§3)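 Hypertransfused male BDF1 mice (canine red cells, washed and heated at 50 °C for 30 min) were dosed orally for 7 days with compound in distilled water or a fine suspension with Polysorbate 80 (2% final). Daily group urine and pooled feces (1 N HCl digest, 90 °C, 30 min, triplicate) were collected, and liver and spleen were homogenized. Iron was measured by atomic absorption and reported as % change vs transfused control.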
# [15] = system: Mus musculus; experiment: BDF1 male mice were administered with 600 mg/kg orally and percent change in iron levels was determined in Urine; assay type: functional; conditions: route oral; outline: as §3
# [16] = system: Mus musculus; experiment: BDF1 male mice were administered with 300 mg/kg orally and percent change in iron levels was determined in Spleen; assay type: functional; conditions: route oral; outline: as §3
# [17] = system: Mus musculus; experiment: BDF1 male mice were administered with 75 mg/kg orally and percent change in iron levels was determined in Spleen; assay type: functional; conditions: route oral; outline: as §3
# [18] = system: Mus musculus; experiment: BDF1 male mice were administered with 150 mg/kg orally and percent change in iron levels was determined in Liver; assay type: functional; conditions: route oral; outline: as §2
# [19] = system: Mus musculus; experiment: BDF1 male mice were administered with 75 mg/kg orally and percent change in iron levels was determined in Feces; assay type: functional; conditions: route oral; outline: as §3
# [20] = system: Mus musculus; experiment: BDF1 male mice were administered with 400 mg/kg orally and percent change in iron levels was determined in Liver; assay type: functional; conditions: route oral; outline: as §3
# [21] = system: Mus musculus; experiment: BDF1 male mice were administered with the compound and number of survivors was determined at a dose 300 mg/kg peroral out of 6 tested; assay type: functional; conditions: route oral; outline: as §1
# [22] = system: Mus musculus; experiment: BDF1 male mice were administered with the compound and number of survivors was determined at a dose 150 mg/kg peroral out of 6 tested; assay type: functional; conditions: route oral; outline: as §1
# [23] = system: Mus musculus; experiment: BDF1 male mice were administered with 150 mg/kg orally and percent change in iron levels was determined in Urine; assay type: functional; conditions: route oral; outline: as §2
# [24] = system: Mus musculus; experiment: BDF1 male mice were administered with 75 mg/kg orally and percent change in iron levels was determined in Urine; assay type: functional; conditions: route oral; outline: as §3
# [25] = system: Mus musculus; experiment: BDF1 male mice were administered with 400 mg/kg orally and percent change in iron levels was determined in Urine; assay type: functional; conditions: route oral; outline: as §3
# [26] = system: Mus musculus; experiment: BDF1 male mice were administered with 600 mg/kg orally and percent change in iron levels was determined in Liver; assay type: functional; conditions: route oral; outline: as §3
# [27] = system: Mus musculus; experiment: BDF1 male mice were administered with 600 mg/kg orally and percent change in iron levels was determined in Feces; assay type: functional; conditions: route oral; outline: as §3
# [28] = system: Mus musculus; experiment: BDF1 male mice were administered with 300 mg/kg orally and percent change in iron levels was determined in Urine; assay type: functional; conditions: route oral; outline: as §3
# [29] = system: Mus musculus; experiment: BDF1 male mice were administered with 300 mg/kg orally and percent change in iron levels was determined in Liver; assay type: functional; conditions: route oral; outline: as §3
# [30] = system: Mus musculus; experiment: BDF1 male mice were administered with 600 mg/kg orally and percent change in iron levels was determined in Spleen; assay type: functional; conditions: route oral; outline: as §3
# [31] = First order rate constant was determined Spectrophotometrically at pH 7.5
# [32] = system: Mus musculus; experiment: BDF1 male mice were administered with the compound and number of survivors was determined at a dose 400 mg/kg peroral out of 10 tested; assay type: functional; conditions: route oral; outline: as §1
# [33] = system: Mus musculus; experiment: BDF1 male mice were administered with 150 mg/kg orally and percent change in iron levels was determined in Spleen; assay type: functional; conditions: route oral; outline: as §2
# [34] = system: Mus musculus; experiment: BDF1 male mice were administered with 75 mg/kg orally and percent change in iron levels was determined in Liver; assay type: functional; conditions: route oral; outline: as §3
# [35] = system: Mus musculus; experiment: BDF1 male mice were administered with 400 mg/kg orally and percent change in iron levels was determined in Feces; assay type: functional; conditions: route oral; outline: as §3
# [36] = system: Mus musculus; experiment: BDF1 male mice were administered with the compound and number of survivors was determined at a dose 75 mg/kg peroral out of 6 tested; assay type: functional; conditions: route oral; outline: as §1
# [37] = system: Mus musculus; experiment: BDF1 male mice were administered with 300 mg/kg orally and percent change in iron levels was determined in Feces; assay type: functional; conditions: route oral; outline: as §3
# [38] = system: Mus musculus; experiment: BDF1 male mice were administered with the compound and number of survivors was determined at a dose 600 mg/kg peroral out of 6 tested; assay type: functional; conditions: route oral; outline: as §1
# [39] = system: Mus musculus; experiment: BDF1 male mice were administered with 129 mg/kg intraperitoneally and number of survivors was determined out 10 tested; assay type: functional; conditions: route intraperitoneal; outline: as §1
# [40] = system: Mus musculus; experiment: BDF1 male mice were administered with 129 mg/kg intraperitoneally and percent change in iron levels was determined in Feces; assay type: functional; conditions: route intraperitoneal; outline: as §2
# [41] = system: Mus musculus; experiment: BDF1 male mice were administered with 129 mg/kg intraperitoneally and percent change in iron levels was determined in Liver; assay type: functional; conditions: route intraperitoneal; outline: as §2
# [42] = system: Mus musculus; experiment: BDF1 male mice were administered with 129 mg/kg intraperitoneally and percent change in iron levels was determined in Urine; assay type: functional; conditions: route intraperitoneal; outline: as §2
# [43] = system: Mus musculus; experiment: BDF1 male mice were administered with 129 mg/kg intraperitoneally and percent change in iron levels was determined in Spleen; assay type: functional; conditions: route intraperitoneal; outline: as §2
# [44] = system: Mus musculus; experiment: BDF1 male mice were administered with 200 mg/kg intraperitoneally and percent change in iron levels was determined in liver; assay type: functional; conditions: route intraperitoneal; outline: as §2
# [45] = system: Mus musculus; experiment: BDF1 male mice were administered with 200 mg/kg intraperitoneally and percent change in iron levels was determined in Urine; assay type: functional; conditions: route intraperitoneal; outline: as §2
# [46] = system: Mus musculus; experiment: BDF1 male mice were administered with 100 mg/kg intraperitoneally and percent change in iron levels was determined in Liver; assay type: functional; conditions: route intraperitoneal; outline: as §2
# [47] = system: Mus musculus; experiment: BDF1 male mice were administered with 100 mg/kg intraperitoneally and percent change in iron levels was determined in Spleen; assay type: functional; conditions: route intraperitoneal; outline: as §2
# [48] = system: Mus musculus; experiment: BDF1 male mice were administered with 100 mg/kg intraperitoneally and number of survivors was determined out of 10 tested; assay type: functional; conditions: route intraperitoneal; outline: as §1
# [49] = system: Mus musculus; experiment: BDF1 male mice were administered with 200 mg/kg intraperitoneally and percent change in iron levels was determined in Feces; assay type: functional; conditions: route intraperitoneal; outline: as §2
# [50] = system: Mus musculus; experiment: BDF1 male mice were administered with 100 mg/kg intraperitoneally and percent change in iron levels was determined in Urine; assay type: functional; conditions: route intraperitoneal; outline: as §2
# [51] = system: Mus musculus; experiment: BDF1 male mice were administered with 200 mg/kg intraperitoneally and percent change in iron levels was determined in Spleen; assay type: functional; conditions: route intraperitoneal; outline: as §2
# [52] = system: Mus musculus; experiment: BDF1 male mice were administered with 100 mg/kg intraperitoneally and percent change in iron levels was determined in Feces; assay type: functional; conditions: route intraperitoneal; outline: as §2
# [53] = system: Mus musculus; experiment: BDF1 male mice were administered with 200 mg/kg intraperitoneally and number of survivors was determined out of 10 tested; assay type: functional; conditions: route intraperitoneal; outline: as §1
compound,measurement,setting,value
CCOC(=O)CN(CCN(CC(=O)OCC)Cc1ccccc1O)Cc1ccccc1O,No. of survivors,[1],10
same,Iron change,[2],4%
same,Iron change,[3],-77%
same,Iron change,[4],-49% and -63%
same,No. of survivors,[5],8
same,half-life,[6],1.01 h
same,Iron change,[7],26%
same,Iron change,[8],240%
same,10E2 k1,[9],1.99 min⁻¹
same,Iron change,[10],-34%
same,10E2 k1,[11],1.14 min⁻¹
same,half-life,[12],0.58 h
CC(C)OC(=O)CN(CCN(CC(=O)OC(C)C)Cc1ccccc1O)Cc1ccccc1O,Iron change,[13],23%
same,Iron change,[14],-13%
same,Iron change,[15],141%
same,Iron change,[16],-7%
same,Iron change,[17],-10%
same,Iron change,[18],-32%
same,Iron change,[19],1%
same,Iron change,[20],-45%
same,No. of survivors,[21],6
same,No. of survivors,[22],6
same,Iron change,[23],33%
same,Iron change,[24],-10%
same,half-life,[6],2.15 h
same,Iron change,[25],233%
same,Iron change,[26],-56%
same,Iron change,[27],5%
same,Iron change,[28],76%
same,Iron change,[29],-45%
same,Iron change,[30],-27%
same,10E2 k1,[31],0.542 min⁻¹
same,No. of survivors,[32],10
same,Iron change,[33],2%
same,Iron change,[34],-34%
same,Iron change,[35],-5%
same,No. of survivors,[36],6
same,Iron change,[37],-1%
same,No. of survivors,[38],6
O=C([O-])CN(CCN(CC(=O)[O-])c1ccccc1O)c1ccccc1O.[Li+].[Li+],No. of survivors,[39],9
same,Iron change,[40],-38%
same,Iron change,[41],-49%
same,Iron change,[42],28%
same,Iron change,[43],-7%
O=C([O-])CN(CCN(CC(=O)[O-])c1ccccc1O)c1ccccc1O.[Na+].[Na+],Iron change,[44],-22%
same,Iron change,[45],143%
same,Iron change,[46],-22%
same,Iron change,[47],7%
same,No. of survivors,[48],10
same,Iron change,[49],-15%
same,Iron change,[50],106%
same,Iron change,[51],22%
same,Iron change,[52],3%
same,No. of survivors,[53],5
